From article PMC13499490 (International Journal for Parasitology: Drugs and Drug …, 2026)

Columns and labels:
[1] = test system: T. cruzi extracts (TCH) translating capped and polyadenylated Renilla luciferase reporter mRNA; assay type: biochemical, Trypanosoma cruzi; conditions: for % Inhibition: initial screen, 40 μM, Renilla luciferase signal relative to DMSO; for concentration above which translation was fully inhibited: Fig. 3C
[2] = test system: supplemented TCH extract translating capped and polyadenylated Renilla mRNA; assay: Miniaturized low-volume; assay type: biochemical, Trypanosoma cruzi; conditions: 8 μL; for % Inhibition (40 µM): Table S3, 40 µM; for inhibition of translation in T. cruzi extract (in words): 40 μM, 2 h, Fig. 3B
[3] = test system: protein synthesis in T. cruzi epimastigotes (WT, DM28c strain); assay: Puromycylation assay in living epimastigotes; assay type: cell-based, Trypanosoma cruzi; conditions: 40 μM, 1 h pre-incubation, then puromycin 10 μg/mL 15 min
Procedure, shortened: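 Dm28c epimastigotes at 1 × 10⁷/mL in LIT-10% FBS, preincubated 1 h at 28°C with test compound (40 μM, from DMSO), with DMSO and 5 μM cycloheximide controls. Puromycin at 10 μg/mL, 15 min, 28°C; cells RIPA-lysed. 20 μg protein run on 10% SDS-PAGE and blotted with anti-puromycin mAb (1:100, overnight, 4°C), then IRDye680 secondary; anti-aldolase loading control. 150–20 kDa signal quantified relative to DMSO; 2–4 independent experiments.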

Plasmodium falciparum = conditions: ref Plouffe et al., 2008; cited from earlier work
[4] = test system: T. cruzi amastigotes (DM28c parasite strain) in Vero cells; assay: Amastigote proliferation and cytotoxicity in Vero cells; assay type: cell-based, Trypanosoma cruzi; conditions: DM28c trypomastigotes, Fig. S6
[5] = test system: T. cruzi epimastigotes (DM28c); assay: Epimastigote proliferation, SYBR Green assay; assay type: cell-based, Trypanosoma cruzi; conditions: for EC50: Trypanosoma cruzi, 72 h, read-out: EC50 epimastigote proliferation; for concentration for maximal inhibition / full block of epimastigote growth: growth curves; for effect on epimastigote growth (in words): Fig. S2, 1% DMSO
[6] = Host cell cytotoxicity in infected U2OS cells; assay type: cell-based; conditions: human
Procedure, shortened: (§1)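 U2OS cells, grown in DMEM with 10% FBS at 37°C and 5% CO2, seeded at 500 cells/well in 384-well plates and infected after 24 h with 5000 Sylvio X10/1 trypomastigotes. Treated 24 h later with test compound (100 μM to 0.7 nM, 0.5% DMSO) for 48 h, with benznidazole and DMSO controls. Cells fixed in 4% paraformaldehyde, stained with DAPI and DRAQ5, imaged by high-content analysis. Amastigote-to-cell ratio normalised to untreated (100%) and non-infected (0%) wells. EC50 and CC50 from three-parameter nonlinear fit; selectivity index from mean EC50 and CC50.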

[7] = test system: rabbit reticulocytes (Retic Lysate IVT kit) translating Renilla mRNA; assay: In vitro translation by rabbit reticulocyte lysate; assay type: biochemical; conditions: 10 µM, 1 hour, Fig. S5
Procedure, shortened: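 Commercial rabbit reticulocyte lysate run per kit instructions, 0.6 μg per reaction of the capped, polyadenylated Renilla luciferase mRNA used in the parasite-extract assays.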

[8] = test system: T. cruzi amastigotes (Sylvio X10/1 clone) in U2OS cells; assay: Intracellular amastigote proliferation in infected U2OS cells; assay type: cell-based, Trypanosoma cruzi; conditions: for EC50: Trypanosoma cruzi, U2OS, 48 h, read-out: EC50 intracellular amastigotes; for selectivity index: from EC50 and CC50 averages, U2OS cells
Procedure, shortened: as §1

PAK4 = conditions: mammalian cells; ref Pereira-Veiga et al., 2025; cited from earlier work
[9] = test system: T. cruzi parasite extract translating Renilla mRNA; assay: Miniaturized 5 μL T. cruzi in vitro translation assay; assay type: biochemical, Trypanosoma cruzi; conditions: 5 μl format, 40 μM, Fig. 5D
Procedure, shortened: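 Extract from DM28c-derived epimastigotes, lysed by nitrogen cavitation; the 30,000 × g supernatant was supplemented with translation buffer containing ATP, GTP, creatine phosphate/kinase, amino acids and spermidine. Reaction of 5 μL: 2 μL lysate, 1 μL test compound (40 μM), 2 μL SP6-transcribed capped, polyadenylated spliced-leader–Renilla luciferase mRNA (22 ng). Luminescence read after adding Renilla luciferase reagent.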

Structure (SMILES): CC1CCC(C(C)C)C(OC(=O)Cn2c(-c3ccc(Br)cc3)[n+](C)c3ccccc32)C1.[Cl-] (stereo not drawn) [Compound 3]
- % Inhibition [1]: ~20%

Structure (SMILES): Cl.Fc1cccc(Nc2nc(NCC3CCCO3)c3ccccc3n2)c1 (stereo not drawn) [Compound 39A]
- % Inhibition (40 µM) [2]: over 50%

Structure (SMILES): Cl.Oc1ccc(Nc2nc(NCC3CCCO3)c3ccccc3n2)cc1 (stereo not drawn) [Compound 39B]
- % Inhibition (40 µM) [2]: over 50%

Structure (SMILES): c1ccc2c(NCC3CCCO3)nc(Nc3ccncc3)nc2c1 (stereo not drawn) [Compound 39C]
- % Inhibition (40 µM) [2]: around 50%

Structure (SMILES): Cl.Fc1ccc(Nc2nc(NCC3CCCO3)c3ccccc3n2)cc1 (stereo not drawn) [Compound 39D]
- puromycin incorporation into elongating protein chains (in words) [3]: inhibited puromycin incorporation

Structure (SMILES): CN(C)c1nc(NCC2CCCO2)c2ccccc2n1.Cl (stereo not drawn) [Compound 39F]
- % Inhibition (40 µM) [2]: around 50%

Structure (SMILES): COc1ccccc1Nc1nc(NCC2CCCO2)c2ccccc2n1 (stereo not drawn) [Compound 39G]
- puromycin incorporation into elongating protein chains (in words) [3]: inhibited puromycin incorporation
- Plasmodium falciparum inhibition (in words) (Plasmodium falciparum): P. falciparum inhibitors
- % Inhibition (40 µM) [2]: over 50%
- EC50 and CC50 values compared with the U2OS/Sylvio experiment (in words) [4]: slightly high values
- EC50 [5]: 2.8 ± 0.2 µM
- concentration for maximal inhibition / full block of epimastigote growth [5]: ~15 µM
- CC50 at 48 h [6]: 33 ± 20 µM
- inhibition of protein synthesis by reticulocyte lysate (in words) [7]: did not inhibit
- EC50 [8]: 0.08 ± 0.07 µM
- selectivity index [8]: ~415

Structure (SMILES): Fc1ccccc1Nc1nc(NCC2CCCO2)c2ccccc2n1 (stereo not drawn) [Compound 39H]
- puromycin incorporation into elongating protein chains (in words) [3]: inhibited puromycin incorporation
- Plasmodium falciparum inhibition (in words) (Plasmodium falciparum): P. falciparum inhibitors
- % Inhibition (40 µM) ([2]; 40 µM): over 50%
- EC50 and CC50 values compared with the U2OS/Sylvio experiment (in words) [4]: Comparable values
- EC50 [5]: 4.8 ± 2 µM
- concentration for maximal inhibition / full block of epimastigote growth [5]: > 50 µM
- CC50 at 48 h [6]: 84 ± 40 µM
- EC50 [8]: 0.4 ± 0.2 µM
- selectivity index [8]: ~200

Structure (SMILES): Cl.OCCNc1nc(NCC2CCCO2)c2ccccc2n1 (stereo not drawn) [Compound 39I]
- % Inhibition (40 µM) [2]: over 50%

Structure (SMILES): Cl.Clc1cccc(Nc2nc(N3CCOCC3)c3ccccc3n2)c1 [Compound 39K]
- % Inhibition (40 µM) [2]: over 50%

Structure (SMILES): Cl.OCCNc1nc(Nc2ccccc2)nc2ccccc12 [Compound 39L]
- % Inhibition (40 µM) ([2]; 40 µM): around 50%

Structure (SMILES): Cl.c1ccc(CNc2nc(NCC3CCCO3)c3ccccc3n2)nc1 (stereo not drawn) [Compound 39M]
- % Inhibition (40 µM) [2]: less than 40%

Structure (SMILES): COc1cccc(Nc2nc(NCC3CCCO3)c3ccccc3n2)c1.Cl (stereo not drawn) [Compound 39]
- puromycin incorporation into elongating protein chains (in words) [3]: inhibited puromycin incorporation
- PAK4 inhibition (in words) (PAK4): inhibit PAK4
- inhibition of in vitro translation (in words) [9]: clear inhibition
- % Inhibition [1]: ~20%

Structure (SMILES): Cc1ccc2c(c1)sc(-c1ccc(N(C)C)cc1)[n+]2C.[I-] [Compound 43]
- puromycin incorporation into elongating protein chains (in words) [3]: inhibited puromycin incorporation

Structure (SMILES): c1ccc(Nc2nc(NCC3CCCO3)c3ccccc3n2)cc1 (stereo not drawn) [Compound 97]
- Plasmodium falciparum inhibition (in words) (Plasmodium falciparum): inhibit Plasmodium falciparum

Structure (SMILES): C[C@@H]1[C@H](O)[C@@H](C)/C=C/C=C/C=C/C=C/C=C/C=C/C=C/[C@H](O[C@@H]2O[C@H](C)[C@@H](O)[C@H](N)[C@@H]2O)C[C@@H]2O[C@](O)(C[C@@H](O)C[C@@H](O)[C@H](O)CC[C@@H](O)C[C@@H](O)CC(=O)O[C@H]1C)C[C@H](O)[C@H]2C(=O)O [Compound 108, Amphotericin B]
- % Inhibition [1]: ~100%

Structure (SMILES): NC[C@@H]1O[C@H](O[C@H]2[C@@H](O)[C@H](O[C@@H]3[C@@H](O)[C@H](N)C[C@H](N)[C@H]3O[C@H]3O[C@H](CO)[C@@H](O)[C@H](O)[C@H]3N)O[C@@H]2CO)[C@H](N)[C@@H](O)[C@@H]1O [Paromomycin, reference compound]
- inhibition of translation in T. cruzi extract (in words) [2]: did not inhibit translation
- inhibition of translation in T. cruzi extract (in words) ([2]; listed as paromomycin): had no effect
- effect on epimastigote growth (in words) [5]: did not affect parasite growth
- effect on epimastigote growth (in words) ([5]; listed as paromomycin): did not impact T. cruzi proliferation

Structure (SMILES): C[C@@H]1C[C@@H]([C@H](O)CC2CC(=O)NC(=O)C2)C(=O)[C@@H](C)C1 [cycloheximide]
- concentration above which translation was fully inhibited [1]: above 0.5 μM

Structure (SMILES): CN[C@@H]1C[C@H](N)[C@@H](O)[C@H](O[C@H]2O[C@H](CO)[C@H](O)[C@@H]3O[C@@]4(O[C@@H]23)O[C@H]([C@H](N)CO)[C@H](O)[C@H](O)[C@H]4O)[C@H]1O [hygromycin]
- concentration above which translation was fully inhibited [1]: above 50 nM
